Source: ChEMBL document CHEMBL2346503, “Synthesis and evaluation of novel (18)F-labeled spirocyclic piperidine derivatives as σ1 receptor ligands for positron emission tomography imaging” (J Med Chem, 2013)

How the values were obtained:
[1] = tested on: Blood; test: Biodistribution in ICR mouse blood at 370 kBq, iv after 60 mins by gamma-counting analysis in presence of haloperidol relative to control; format: ADME, organism-based; settings: in vivo, 1 h
In short: (§1)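 Male ICR mice (n = 5) got saline or haloperidol (0.1 mL, 1.0 mg/kg) via tail vein 5 min before 370 kBq tracer iv. Tissues were taken 60 min later and γ-counted as %ID/g (intestine as %ID/organ). Control and blocked groups were compared by two-tailed independent Student's t test, p ≤ 0.05.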

[2] = tested on: Bone; test: Biodistribution in ICR mouse bone at 370 kBq, iv after 120 mins by gamma-counting analysis; format: ADME, organism-based, Bone element; settings: in vivo, 2 h
In short: (§2)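 Male ICR mice (n = 5 per group) got 370 kBq tracer in 0.1 mL saline by iv injection. They were decapitated at 2, 30, 60 or 120 min, and organs were weighed and γ-counted. %ID/g was found against diluted aliquots of the injected dose, decay-corrected, and given as mean ± SD.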

[3] = tested on: Muscle tissue; test: Biodistribution in ICR mouse muscle at 370 kBq, iv after 120 mins by gamma-counting analysis; format: ADME, organism-based; settings: in vivo, 2 h
In short: (§3)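 Male ICR mice, n = 5 per time point, given the radiotracer in saline (370 kBq, 0.1 mL) by intravenous injection. Killed by decapitation at 2, 30, 60 or 120 min. Organs were excised, weighed and gamma-counted with decay correction. Uptake is expressed as % injected dose per gram of wet tissue against diluted standards of the injected material; stomach and intestine are expressed as % injected dose per organ. Mean ± SD.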

[4] = tested on: Stomach; test: Biodistribution in ICR mouse stomach assessed per organ at 370 kBq, iv after 120 mins by gamma-counting analysis; format: ADME, organism-based; settings: in vivo, 2 h; in short: as §3
[5] = tested on: Spleen; test: Biodistribution in ICR mouse spleen at 370 kBq, iv after 120 mins by gamma-counting analysis; format: ADME, organism-based; settings: in vivo, 2 h; in short: as §3
[6] = tested on: Liver; test: Biodistribution in ICR mouse liver at 370 kBq, iv after 120 mins by gamma-counting analysis; format: ADME, organism-based; settings: in vivo, 2 h; in short: as §2
[7] = tested on: Heart; test: Biodistribution in ICR mouse heart at 370 kBq, iv after 120 mins by gamma-counting analysis; format: ADME, organism-based; settings: in vivo, 2 h; in short: as §2
[8] = tested on: Blood; test: Biodistribution in ICR mouse blood at 370 kBq, iv after 120 mins by gamma-counting analysis; format: ADME, organism-based; settings: in vivo, 2 h; in short: as §2
[9] = tested on: Muscle tissue; test: Biodistribution in ICR mouse muscle at 370 kBq, iv after 60 mins by gamma-counting analysis; format: ADME, organism-based; settings: in vivo, 1 h; in short: as §3
[10] = tested on: Intestine; test: Biodistribution in ICR mouse intestine assessed per organ at 370 kBq, iv after 60 mins by gamma-counting analysis; format: ADME, organism-based; settings: in vivo, 1 h
In short: (§4)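 Male ICR mice (n = 5) got 370 kBq iv in 0.1 mL saline and were decapitated at 2, 30, 60 or 120 min. Whole intestine was γ-counted and expressed as percent injected dose per organ, decay-corrected, mean ± SD.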

[11] = tested on: Stomach; test: Biodistribution in ICR mouse stomach assessed per organ at 370 kBq, iv after 60 mins by gamma-counting analysis; format: ADME, organism-based; settings: in vivo, 1 h; in short: as §3
[12] = tested on: Kidney; test: Biodistribution in ICR mouse kidney at 370 kBq, iv after 60 mins by gamma-counting analysis; format: ADME, organism-based; settings: in vivo, 1 h; in short: as §2
[13] = tested on: Liver; test: Biodistribution in ICR mouse liver at 370 kBq, iv after 60 mins by gamma-counting analysis; format: ADME, organism-based; settings: in vivo, 1 h; in short: as §2
[14] = tested on: Brain; test: Biodistribution in ICR mouse brain at 370 kBq, iv after 60 mins by gamma-counting analysis; format: ADME, organism-based; settings: in vivo, 1 h; in short: as §2
[15] = Ratio of drug uptake from ICR mouse brain to blood after 30 mins; format: ADME, tissue-based; settings: brain and blood
[16] = tested on: Intestine; test: Biodistribution in ICR mouse intestine assessed per organ at 370 kBq, iv after 30 mins by gamma-counting analysis; format: ADME, organism-based; settings: in vivo, 0.5 h; in short: as §4
[17] = tested on: Kidney; test: Biodistribution in ICR mouse kidney at 370 kBq, iv after 30 mins by gamma-counting analysis; format: ADME, organism-based; settings: in vivo, 0.5 h; in short: as §2
[18] = tested on: Stomach; test: Biodistribution in ICR mouse stomach assessed per organ at 370 kBq, iv after 30 mins by gamma-counting analysis; format: ADME, organism-based; settings: in vivo, 0.5 h; in short: as §3
[19] = tested on: Spleen; test: Biodistribution in ICR mouse spleen at 370 kBq, iv after 30 mins by gamma-counting analysis; format: ADME, organism-based; settings: in vivo, 0.5 h; in short: as §3
[20] = tested on: Brain; test: Biodistribution in ICR mouse brain at 370 kBq, iv after 30 mins by gamma-counting analysis; format: ADME, organism-based; settings: in vivo, 0.5 h; in short: as §2
[21] = tested on: Heart; test: Biodistribution in ICR mouse heart at 370 kBq, iv after 30 mins by gamma-counting analysis; format: ADME, organism-based; settings: in vivo, 0.5 h; in short: as §2
[22] = tested on: Blood; test: Biodistribution in ICR mouse blood at 370 kBq, iv after 30 mins by gamma-counting analysis; format: ADME, organism-based; settings: in vivo, 0.5 h; in short: as §2
[23] = Ratio of drug uptake from ICR mouse brain to blood after 2 mins; format: ADME, tissue-based; settings: brain and blood
[24] = tested on: Bone; test: Biodistribution in ICR mouse bone at 370 kBq, iv after 2 mins by gamma-counting analysis; format: ADME, organism-based, Bone element; settings: in vivo; in short: as §2
[25] = tested on: Intestine; test: Biodistribution in ICR mouse intestine assessed per organ at 370 kBq, iv after 2 mins by gamma-counting analysis; format: ADME, organism-based; settings: in vivo; in short: as §4
[26] = tested on: Stomach; test: Biodistribution in ICR mouse stomach assessed per organ at 370 kBq, iv after 2 mins by gamma-counting analysis; format: ADME, organism-based; settings: in vivo; in short: as §3
[27] = tested on: Lung; test: Biodistribution in ICR mouse lung at 370 kBq, iv after 2 mins by gamma-counting analysis; format: ADME, organism-based; settings: in vivo; in short: as §2
[28] = tested on: Kidney; test: Biodistribution in ICR mouse kidney at 370 kBq, iv after 2 mins by gamma-counting analysis; format: ADME, organism-based; settings: in vivo; in short: as §2
[29] = tested on: Heart; test: Biodistribution in ICR mouse heart at 370 kBq, iv after 2 mins by gamma-counting analysis; format: ADME, organism-based; settings: in vivo; in short: as §2
[30] = tested on: Liver; test: Biodistribution in ICR mouse liver at 370 kBq, iv after 2 mins by gamma-counting analysis; format: ADME, organism-based; settings: in vivo; in short: as §2
[31] = Lipophilicity, log D of the compound at pH 7.4 by shake flask method; format: physicochemical; settings: buffer
In short: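 Shake flask: radiotracer (370 kBq) in 3 mL 1-octanol plus 3 mL 0.05 M sodium phosphate buffer pH 7.4, vortexed 3 min at room temperature, then centrifuged. Both phases were gamma-counted and log D = log(cpm/mL octanol ÷ cpm/mL buffer). The octanol layer was repartitioned until values were consistent. Triplicate, repeated three times.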

[32] = tested on: Intestine; test: Biodistribution in ICR mouse intestine assessed per organ at 370 kBq, iv after 60 mins by gamma-counting analysis in presence of haloperidol relative to control; format: ADME, organism-based; settings: in vivo, 1 h; in short: as §1
[33] = tested on: Stomach; test: Biodistribution in ICR mouse stomach assessed per organ at 370 kBq, iv after 60 mins by gamma-counting analysis in presence of haloperidol relative to control; format: ADME, organism-based; settings: in vivo, 1 h
In short: (§5)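 Male ICR mice, n = 5 per group, received saline (0.1 mL) or haloperidol (0.1 mL, 1.0 mg/kg) via tail vein 5 min before the radiotracer (370 kBq, 0.1 mL, iv). Killed by decapitation at 60 min. Tissues were excised, weighed and gamma-counted. Values are % ID/g (stomach as % ID/organ) and percent change versus saline controls, compared by two-tailed independent Student's t test, p ≤ 0.05.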

[34] = tested on: Lung; test: Biodistribution in ICR mouse lung at 370 kBq, iv after 60 mins by gamma-counting analysis in presence of haloperidol relative to control; format: ADME, organism-based; settings: in vivo, 1 h; in short: as §5
[35] = tested on: Heart; test: Biodistribution in ICR mouse heart at 370 kBq, iv after 60 mins by gamma-counting analysis in presence of haloperidol relative to control; format: ADME, organism-based; settings: in vivo, 1 h; in short: as §1
[36] = tested on: Brain; test: Biodistribution in ICR mouse brain at 370 kBq, iv after 60 mins by gamma-counting analysis in presence of haloperidol relative to control; format: ADME, organism-based; settings: in vivo, 1 h; in short: as §1
[37] = Ratio of drug uptake from ICR mouse brain to blood after 120 mins; format: ADME, tissue-based; settings: brain and blood

Row | SMILES | Drug uptake [1] | Drug uptake [2] | Drug uptake [3] | Drug uptake [4] | Drug uptake [5] | Drug uptake [6] | Drug uptake [7] | Drug uptake [8] | Drug uptake [9] | Drug uptake [10] | Drug uptake [11] | Drug uptake [12] | Drug uptake [13] | Drug uptake [14] | Kp at 0.5 h [15] | Drug uptake [16] | Drug uptake [17] | Drug uptake [18] | Drug uptake [19] | Drug uptake [20] | further results
1 | [18F]CCOCCOCCOc1ccc(CN2CCC3(CC2)OCc2ccccc23)cc1 | 17% | 5.28 % ID/g | 2.62 % ID/g | 2.03 %ID | 3.91 % ID/g | 4.14 % ID/g | 3.25 % ID/g | 3.52 % ID/g | 2.64 % ID/g | 4.68 %ID | 1.45 %ID | 4.37 % ID/g | 6.32 % ID/g | 4.63 % ID/g | 1.8 | 6.72 %ID | 5.09 % ID/g | 2 %ID | 7.64 % ID/g | 5.2 % ID/g | Drug uptake [21]: 2.95 % ID/g; Drug uptake [22]: 2.96 % ID/g; Kp at 2 min [23]: 2.9; Drug uptake [24]: 3.38 % ID/g; Drug uptake [25]: 6.21 %ID; Drug uptake [26]: 2.19 %ID; Drug uptake [27]: 20.68 % ID/g; Drug uptake [28]: 16.45 % ID/g; Drug uptake [29]: 7.69 % ID/g; Drug uptake [30]: 5.83 % ID/g; logD [31]: 1.9; Drug uptake [32]: 30%; Drug uptake [33]: 28%; Drug uptake [34]: 6%; Drug uptake [35]: 17%; Drug uptake [36]: -16%; Kp at 2 h [37]: 1.1
2 | [18F]CCOc1ccc(CN2CCC3(CC2)OCc2ccccc23)cc1 | 352% | 6.13 % ID/g | 4.01 % ID/g | 0.89 %ID | 9.09 % ID/g | 13.6 % ID/g | 8.54 % ID/g | 1.2 % ID/g | 4.41 % ID/g | 7.81 %ID | 0.9 %ID | 10.87 % ID/g | 13.87 % ID/g | 9.1 % ID/g | 12.9 | 8.02 %ID | 13.16 % ID/g | 1.09 %ID | 8.2 % ID/g | 9.32 % ID/g | Drug uptake [21]: 14.39 % ID/g; Drug uptake [22]: 0.72 % ID/g; Kp at 2 min [23]: 4.7; Drug uptake [24]: 2.74 % ID/g; Drug uptake [25]: 6.62 %ID; Drug uptake [26]: 1.45 %ID; Drug uptake [27]: 47.91 % ID/g; Drug uptake [28]: 18.76 % ID/g; Drug uptake [29]: 21.71 % ID/g; Drug uptake [30]: 8.46 % ID/g; logD [31]: 2.41; Drug uptake [32]: -7%; Drug uptake [33]: 208%; Drug uptake [34]: -76%; Drug uptake [35]: -61%; Drug uptake [36]: -58%; Kp at 2 h [37]: 7.5
